Bounds are passed on as bounds.

From ChEMBL document CHEMBL1123516, “Substituted 1,3,4-thiadiazoles with anticonvulsant activity. 1. Hydrazines” (J Med Chem, 1986) come the findings set out here.

Data set [1] has as its system Mus musculus. The data set is described as follows: Anticonvulsant activity tested by maximal electroshock test (MES) in mouse after 1 hr of administration. In kind it is functional. Put shortly:
(§1)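 Male BKW mice (LACA origin), 18-22 g, dosed ip or po with compound dissolved or suspended in 2% Tween 80 in distilled water. Readout was block of hind limb tonic seizure. ED50 was derived by probit analysis using the computerized Bliss method.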
A general note: In the maximal electroshock model the usual endpoint is tonic extension of the hind limbs.

The nature of data set [2]: Neurotoxicity by performing a rotarod in mouse after 1 hr of administration. In kind it is toxicity, organism-based. Conditions: in vivo. Put shortly:
(§2)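 Male BKW mice, 18-22 g, were pre-trained on a rotorod turning at 16 rpm (3 cm drum). They were dosed ip or po in 2% Tween 80/water and tested at timed intervals. TD50, the dose at which 50% fell off the rod, was derived by probit analysis.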
(In general: In the rotarod test animals must keep their balance on a rotating rod.)

For data set [3], the system named is Mus musculus. The experiment in a line: Anticonvulsant activity tested by maximal metrazole seizure (MMS) test in mouse after 1 hr of administration. In kind it is functional. Put shortly:
(§3)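 Male BKW mice, 18-22 g, dosed orally with compound in 2% Tween 80/water. Metrazol 120 mg/kg ip was given 1 h after dosing. ED50 for block of hind limb tonic seizure was derived by Bliss probit analysis.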

For data set [4], the system named is Mus musculus. The experiment in a line: Anticonvulsant activity was assessed by performing maximal electroshock test (MES) 1 hr after dosing, in mouse. It is filed as functional. In outline:
as §1

Data set [5] is described as follows: Neurotoxicity by performing a rotarod test in mouse after 1 hr of administration. In kind it is toxicity, organism-based. To be noted: in vivo. In outline:
as §2

The nature of data set [6]: Neurotoxicity by a rotarod test in mouse after 1 hr of administration. In kind it is toxicity, organism-based. To be noted: in vivo. Put shortly: as §2
The subject of data set [7] is Rattus norvegicus. The data set is described as follows: Maximum percent fall in mean arterial blood pressure was evaluated by injecting 100 mg/kg perorally in DOCA hypertensive rats. To be noted: route oral. It is filed as functional.
For data set [8], the system named is Mus musculus. The data set is described as follows: Inhibition of hind limb tonus was tested by maximal metrazole seizure (MMS) test in mouse after 1 hr of peroral administration. Conditions: Hindlimb, po. In kind it is functional. Put shortly:
as §3

Data set [9] in a line: Protective index (rat) was from the ratio of plasma concentration at which side effects occur by plasma concentration at which anticonvulsant activity occur. In kind it is functional. In outline: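 Rat plasma drug concentration at rotorod impairment was divided by the plasma concentration at MES anticonvulsant activity. Both were measured by HPLC-UV in plasma from dosed rats.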

Data set [10] relates to Rattus norvegicus. The experiment in a line: Inhibition of hind limb tonus was tested by maximal metrazole seizure test after 4 hr of peroral administration. In kind it is functional. Conditions: Hindlimb, po.
In data set [11] the test system is Rattus norvegicus. The data set is described as follows: Inhibition of hind limb tonus was tested by maximal metrazole seizure test after 1 hr of peroral administration of compound. In kind it is functional. To be noted: Hindlimb, po.
Data set [12] deals with Mus musculus. The experiment in a line: Inhibition of hind limb tonus was tested at time of peak effect by maximal electroshock test (MES) in mouse on intraperitoneal administration of compound. In kind it is functional. Conditions: Hindlimb, ip. Put shortly:
as §1

Data set [13] concerns Rattus norvegicus. The data set is described as follows: Inhibition of hind limb tonus was tested at time of peak effect by maximal electroshock test (MES) on intraperitoneal administration of compound in rats. In kind it is functional. Conditions: Hindlimb, ip.
Data set [14] concerns Mus musculus. The data set is described as follows: Inhibition of hind limb tonus was tested by maximal electroshock test (MES) in mouse after 1 hr of peroral administration of compound. In kind it is functional. To be noted: Hindlimb, po. Put shortly:
as §1

Data set [15] relates to Rattus norvegicus. The data set is described as follows: Inhibition of hind limb tonus was tested by maximal electroshock test (MES) in rat after 1 hr of peroral administration. It is filed as functional. Conditions: Hindlimb, po.
The test system of data set [16] is Rattus norvegicus. The experiment in a line: Inhibition of hind limb tonus was tested by maximal electroshock test (MES) in rat after 4 hr of peroral administration. It is filed as functional. To be noted: Hindlimb, po.
A short description of data set [17]: Effect of compound on mouse motor performance was tested by rotarod test administered intraperitoneally. It is filed as ADME, organism-based. To be noted: in vivo, ip. Put shortly: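 Male BKW mice (18-22 g) were pre-trained on a 16 rpm rotorod with a 3 cm drum. Drug was injected intraperitoneally as a solution or suspension in 2% aqueous Tween 80, and mice were tested at the time of peak effect. TD50 was the dose making 50% of trained animals fall off, calculated by probit analysis.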

In data set [18] the test system is Rattus norvegicus. The experiment in a line: Inhibition of hind limb tonus was tested at time of peak effect by maximal electroshock test (MES) in rat on intraperitoneal administration of compound. In kind it is functional. Conditions: Hindlimb, ip. In outline: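 Rats received compound intraperitoneally and were tested at the time of peak effect. ED50 was the dose blocking hind limb tonic seizure in 50% of animals, derived by probit analysis using the Bliss computerized method (Finney).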

Data set [19] deals with Mus musculus. The experiment in a line: Inhibition of hind limb tonus was tested at time of peak effect by maximal metrazole seizure (MMS) test administered intraperitoneally in mouse. It is filed as organism-based. Conditions: Hindlimb, ip. Put shortly: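 Male BKW mice (18-22 g) received compound intraperitoneally in 2% aqueous Tween 80 and were challenged with metrazol 120 mg/kg ip at the time of peak effect. ED50 for block of hind limb tonic seizure in 50% of mice was obtained by probit analysis.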

Data set [20] in a line: Effect of compound on mouse motor performance was tested by performing a rotarod test after 1 hr of peroral administration. In kind it is ADME, organism-based. To be noted: in vivo, po. Put shortly: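 Male BKW mice (LACA origin, 18-22 g) were pre-trained on a rotorod at 16 rpm with a 3 cm drum. Compound was given orally in 2% Tween 80 in water, and mice were tested 1 h later. TD50 was the dose at which 50% fell off, derived by probit analysis.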

Data set [21] can be described thus: Effect of compound on mouse motor performance was tested by rotarod test after 1 hr of peroral administration. In kind it is ADME, organism-based. Conditions: in vivo, po. In outline: as §2
For data set [22], the species on record is Rattus norvegicus. The data set is described as follows: Plasma concentration in rat rotarod test. In kind it is functional, organism-based. In outline: (§4)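 Groups of six rats received compound suspended in 2% Tween 80/water (0.5 mL/100 g) ip or po. Blood was drawn by cardiac puncture into heparin at various times. Plasma was extracted and assayed by HPLC-UV on an ODS column with 1% acetic acid/methanol/0.1% aqueous ammonium acetate (45:55).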

The nature of data set [23]: Effect of compound on mouse motor performance was studied by performing a rotarod test in mouse dosing intraperitoneally at time of peak effect. To be noted: in vivo, ip. It is filed as ADME, organism-based. Put shortly: as §2
The species named for data set [24] is Rattus norvegicus. The experiment in a line: Plasma concentration was determined in rat maximal electroshock test. It is filed as functional, organism-based. Put shortly: as §4
The test system of data set [25] is Rattus norvegicus. The data set is described as follows: Inhibition of hind limb tonus was tested by maximal metrazole seizure test after 4 hr of peroral administration in rats. It is filed as functional. Conditions: Hindlimb, po. Put shortly:
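Rats received the anticonvulsant orally, then metrazol (leptazol) 80 mg/kg iv, following Desmedt et al. The endpoint was block of the hind limb tonic seizure. ED50 was the dose protecting 50% of animals, by probit analysis (Bliss computerized method), with limits.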

The test system of data set [26] is Rattus norvegicus. The experiment in a line: Inhibition of hind limb tonus was tested by maximal electroshock test (MES) in rat 1 hr after peroral dosing. It is filed as functional. To be noted: Hindlimb, po.
The subject of data set [27] is Mus musculus. The data set is described as follows: Inhibition of hind limb tonus was tested by performing a maximal metrazole seizure (MMS) test in mouse after 1 hr of peroral administration of compound. To be noted: Hindlimb, po.
In data set [28] the test system is Rattus norvegicus. The data set is described as follows: Inhibition of hind limb tonus was tested by maximal metrazole seizure test after 1 hr of peroral administration in rats. It is filed as functional. To be noted: Hindlimb, po. In outline:
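Rats were dosed orally, then given metrazol (leptazol) 80 mg/kg iv 1 h later, following the Desmedt method. The endpoint was hind limb tonic seizure, with ED50 by probit analysis.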

As a reminder, the ED50 is the midpoint of the dose-response relation. High values mean a need for a large dose, low ones an effect at a small dose. The term TD50 denotes the dose at which the toxic effect under study appears in half of the subjects. Lower therefore signals harm at a small dose. On to `COCN(N)c1nnc(-c2ccccc2Cl)s1`, for which the ED50 came to 50 mg/kg in data set [1] and 60 mg/kg in data set [3]. Besides, the TD50 at 1 h in [2] is 80 mg/kg.
Take `CN(C)N(C)c1nnc(-c2ccccc2-c2ccccc2)s1.Cl`: the 50% effective dose (ED50) worked out at 63 mg/kg in data set [4] and 73 mg/kg in [3]. The same molecule returned a TD50 at 1 h in [5] of over 800 mg/kg.
On to `CCCCCCOc1ccccc1-c1nnc(NN)s1.Cl`, for which the values for the ED50 in data set [1] and in data set [3] were 20 mg/kg and 33 mg/kg, respectively. Moreover, in [6], the TD50 at 1 h is over 150 mg/kg. The “Decrease in blood pressure” value in [7] was found to be 10%.
With `NC(=O)N1c2ccccc2C=Cc2ccccc21` [CARBAMAZEPINE], the 50% effective dose (ED50) in [8] turned out to be 11 mg/kg; in [10], 5 mg/kg; in data set [11], 3 mg/kg; in data set [12] it was 6 mg/kg; in [13] it was 2 mg/kg; in data set [14] it was 20 mg/kg. Besides, the values for the ED50 in [15] and in data set [16] were 4 mg/kg and 7 mg/kg, respectively. The PI in [9] is on record as 2.51.
As to `CCC1(c2ccccc2)C(=O)NC(=O)NC1=O` [PHENOBARBITAL], the ED50 in [8] came out at 4 mg/kg; in data set [18] it was 3 mg/kg; in [10], 5 mg/kg; in [11], 4 mg/kg; in [19], 6 mg/kg; in data set [12] it was 18 mg/kg. Further, the ED50 in data set [14] is 12 mg/kg; in [15] it was 9 mg/kg; in data set [16], 3 mg/kg. Also, the PI in data set [9] was 2.42. This molecule also gave a TD50 in data set [17] of 86 mg/kg. This molecule registered a TD50 at 1 h in data set [20] of 68 mg/kg.
With `CN(N)c1nnc(-c2ccccc2-c2ccccc2)s1`, the ED50 in data set [8] stood at 27 mg/kg; in data set [10], 13 mg/kg; in data set [11], 13 mg/kg; in [12] it was 17 mg/kg; in data set [13], 6 mg/kg; in [14], 18 mg/kg. Also, the figures for the 50% effective dose (ED50) in data set [15] and in [16] were 16 mg/kg and 11 mg/kg, respectively. Besides, the PI in [9] came out at 5.14. In [21], this molecule returned a TD50 at 1 h of over 1000 mg/kg. For the same molecule, the results for the Concentration in data set [22] and in [24] were 57 µg/mL and 11.1 µg/mL, respectively. Further, the TD50 in data set [23] stood at 93 mg/kg.
For `O=C1NC(=O)C(c2ccccc2)(c2ccccc2)N1` [PHENYTOIN], the PI in data set [9] was determined as 5.17. Moreover, the 50% effective dose (ED50) in [25] was determined as 20 mg/kg; in [26], 14 mg/kg; in data set [19], 12 mg/kg; in data set [12], 8 mg/kg; in data set [13], 14 mg/kg; in data set [27], 8 mg/kg. Moreover, the ED50 turned out to be 8 mg/kg in data set [14], 26 mg/kg in [16] and 12 mg/kg in [28].
